# Assay results as given in ChEMBL document CHEMBL1146365, “Synthesis and biological evaluation of new N-(2-hydroxy-4(or 5)-nitro/aminophenyl)benzamides and phenylacetamides as antimicrobial agents” (2007).
# Assays:
# Klebsiella pneumoniae [1] = test: Antibacterial activity against Klebsiella pneumoniae isolate assessed after 24 hrs by serial dilution method; assay type: functional
# Summary of the method: (§1)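 Strains were subcultured twice on MHA at 37 °C overnight. Inoculum was diluted from McFarland 0.5 to 10^5 cfu/ml, giving 10^4 cfu/ml in wells. Solvent, medium and organism-only controls were included. Incubated 37 °C, humid chamber, 24 h, in triplicate. MIC = lowest concentration with no macroscopic growth.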
# Pseudomonas aeruginosa [2] = test: Antibacterial activity against Pseudomonas aeruginosa isolate assessed after 24 hrs by serial dilution method; assay type: functional; summary of the method: as §1
# Escherichia coli [3] = test: Antibacterial activity against Escherichia coli isolate assessed after 24 hrs by serial dilution method; assay type: functional; summary of the method: as §1
# Bacillus subtilis [4] = test: Antibacterial activity against Bacillus subtilis ATCC 6633 assessed after 24 hrs by serial dilution method; assay type: functional; summary of the method: as §1
# Staphylococcus aureus [5] = test: Antibacterial activity against Staphylococcus aureus ATCC 25923 assessed after 24 hrs by serial dilution method; assay type: functional; summary of the method: as §1
# Escherichia coli [6] = test: Antibacterial activity against Escherichia coli ATCC 25922 assessed after 24 hrs by serial dilution method
# Klebsiella pneumoniae [7] = test: Antibacterial activity against Klebsiella pneumoniae RSHM 574 assessed after 24 hrs by serial dilution method
# Bacillus subtilis [8] = test: Antibacterial activity against drug-resistant Bacillus subtilis assessed after 24 hrs by serial dilution method
# Staphylococcus aureus [9] = test: Antibacterial activity against drug-resistant Staphylococcus aureus assessed after 24 hrs by serial dilution method
# Candida albicans [10] = test: Antifungal activity against Candida albicans ATCC 10231 assessed after 48 hrs by serial dilution method; assay type: functional; details: ATCC 10231, 48 h
# Summary of the method: (§2)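 Broth microdilution per CLSI M27-A in RPMI-1640 with L-glutamine, MOPS-buffered pH 7, with 2-fold compound dilutions. Yeasts were subcultured twice on SDA at 35 °C for 24–48 h. Inoculum was diluted from McFarland 0.5 to 10^4 cfu/ml, giving 10^3 cfu/ml in wells. Incubated 35 °C, humid chamber, 48 h, in triplicate. MIC = lowest concentration with no macroscopic growth.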
# Candida albicans [11] = test: Antifungal activity against Candida albicans isolate assessed after 48 hrs by serial dilution method; assay type: functional; summary of the method: as §2
# Escherichia coli [12] = test: Antibacterial activity against Escherichia coli ATCC assessed after 24 hrs by serial dilution method
# Pseudomonas aeruginosa [13] = test: Antibacterial activity against Pseudomonas aeruginosa ATCC […] assessed after 24 hrs by serial dilution method
Compound,MIC (Klebsiella pneumoniae [1]),MIC (Pseudomonas aeruginosa [2]),MIC (Escherichia coli [3]),MIC (Klebsiella pneumoniae [7]),MIC (Bacillus subtilis [8]),MIC (Staphylococcus aureus [9]),"MIC (Bacillus subtilis [4]; ATCC 6633, 24 h)","MIC (Staphylococcus aureus [5]; ATCC 25923, 24 h)",MIC (Candida albicans [10]),MIC (Candida albicans [11]),MIC (Escherichia coli [12]),MIC (Pseudomonas aeruginosa [13]),MIC (Bacillus subtilis [4]),MIC (Staphylococcus aureus [5]),MIC (Escherichia coli [6])
GENTAMICIN SULFATE,1020 µg/mL,1020 µg/mL,0.97 µg/mL,> 4100 µg/mL,2050 µg/mL,1020 µg/mL,–,–,–,–,–,–,512 µg/mL,> 4100 µg/mL,1020 µg/mL
Nc1ccc(O)c(NC(=O)c2ccccc2)c1,250 µg/mL,250 µg/mL,250 µg/mL,125 µg/mL,62.5 µg/mL,31.2 µg/mL,15.6 µg/mL,31.2 µg/mL,125 µg/mL,125 µg/mL,125 µg/mL,125 µg/mL,–,–,–
Cc1ccc(CC(=O)Nc2cc([N+](=O)[O-])ccc2O)cc1,250 µg/mL,250 µg/mL,250 µg/mL,125 µg/mL,62.5 µg/mL,125 µg/mL,15.6 µg/mL,250 µg/mL,250 µg/mL,250 µg/mL,125 µg/mL,125 µg/mL,–,–,–
O=C(Nc1ccc([N+](=O)[O-])cc1O)c1ccc(F)cc1,250 µg/mL,250 µg/mL,250 µg/mL,125 µg/mL,15.6 µg/mL,15.6 µg/mL,3.9 µg/mL,7.8 µg/mL,250 µg/mL,250 µg/mL,125 µg/mL,125 µg/mL,–,–,–
Nc1ccc(NC(=O)c2ccccc2)c(O)c1,250 µg/mL,250 µg/mL,125 µg/mL,125 µg/mL,62.5 µg/mL,15.6 µg/mL,62.5 µg/mL,125 µg/mL,62.5 µg/mL,62.5 µg/mL,125 µg/mL,125 µg/mL,–,–,–

# Stronger by MIC (Klebsiella pneumoniae [1]), values ahead:
MIC (Klebsiella pneumoniae [1]),MIC (Pseudomonas aeruginosa [2]),MIC (Escherichia coli [3]),MIC (Klebsiella pneumoniae [7]),MIC (Bacillus subtilis [8]),MIC (Staphylococcus aureus [9]),"MIC (Bacillus subtilis [4]; ATCC 6633, 24 h)","MIC (Staphylococcus aureus [5]; ATCC 25923, 24 h)",MIC (Candida albicans [10]),MIC (Candida albicans [11]),MIC (Escherichia coli [12]),MIC (Pseudomonas aeruginosa [13]),Compound,MIC (Bacillus subtilis [4]),MIC (Staphylococcus aureus [5]),MIC (Escherichia coli [6])
125 µg/mL,125 µg/mL,125 µg/mL,62.5 µg/mL,62.5 µg/mL,15.6 µg/mL,62.5 µg/mL,15.6 µg/mL,62.5 µg/mL,62.5 µg/mL,125 µg/mL,62.5 µg/mL,Nc1ccc(O)c(NC(=O)c2ccc(F)cc2)c1,–,–,–
125 µg/mL,250 µg/mL,250 µg/mL,250 µg/mL,125 µg/mL,125 µg/mL,31.2 µg/mL,250 µg/mL,250 µg/mL,250 µg/mL,125 µg/mL,250 µg/mL,O=C(Cc1ccc(Br)cc1)Nc1ccc([N+](=O)[O-])cc1O,–,–,–
62.5 µg/mL,125 µg/mL,125 µg/mL,62.5 µg/mL,31.2 µg/mL,15.6 µg/mL,62.5 µg/mL,15.6 µg/mL,62.5 µg/mL,62.5 µg/mL,125 µg/mL,62.5 µg/mL,CCc1ccc(C(=O)Nc2cc(N)ccc2O)cc1,–,–,–
